A short description of data set [1]: Drug level in ventricular arrthymia patient urine treated with lidocaine at 1.4 mg/min, iv administered for 36 hrs measured after 30 hrs measured after 30 hrs. It is filed as ADME, organism-based. The conditions noted are these: human, in vivo. The essentials: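 Aliquots were analysed immediately after collection by CIMS stable isotope dilution with deuterated analogues as internal standards. Analysis was run before and after TiCl3 reduction of the urine.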

The subject of data set [2] is Salmonella typhimurium. In words: Genotoxicity in Salmonella typhimurium TA-1538 after 2 days by Ames test relative to control. It is filed as toxicity, organism-based. To be noted: salmonella enterica subsp. enterica serovar typhimurium, 48 h. The essentials:
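Compounds were tested at 1, 10, 100 and 500 μg, added in Me2SO to top agar. His+ revertant colonies were counted after 2 days at 37 °C and compared with Me2SO-only plates.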

The test system of data set [3] is Salmonella typhimurium. The data set can be described thus: Genotoxicity in Salmonella typhimurium TA-1538 after 2 days by Ames test in presence of C57BL/6J mouse liver S9 fraction relative to control. The conditions noted are these: salmonella enterica subsp. enterica serovar typhimurium, s9, 48 h. It is filed as toxicity, organism-based.
Data set [4] can be described thus: Drug level in po dosed human urine treated with lidocaine. It is filed as ADME, organism-based. To be noted: in vivo. The essentials:
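Analysed by chemical-ionization MS stable isotope dilution, with deuterated N-hydroxy analogues as internal standards. Samples were measured before and after TiCl3 reduction. Released 2,6-dimethylaniline was followed by m/e 122/124 ratios and by GC-CIMS selected ion monitoring. Values are given as % of dose.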

A short description of data set [5]: Plasma concentration in ventricular arrthymia patient at 1.4 mg/min, iv administered for 36 hrs measured after 30 hrs. It is filed as ADME, organism-based. To be noted: human.
Data set [6] is filed under the species Mus musculus. In words: Carcinogenic activity in Swiss albino mouse. It is filed as toxicity, organism-based. The conditions noted are these: in vivo.

Regarding `CCNCC(=O)Nc1c(C)cccc1C`, the Drug excretion result in data set [1] and in data set [4] was “metabolite_detected” in each case. In addition, the Activity entry in data set [2] and in data set [3] was “Non-toxic” throughout. In data set [5], this molecule registered a concentration at 30 h of 680 ng/mL.
Regarding `Cc1cccc(C)c1N`, the Activity entry in data set [2] and in data set [3] was “Non-toxic” in each case.
`CCN(CC)CC(=O)N(O)c1c(C)cccc1C`: the Activity result in data set [2], in data set [3] and in data set [6] was “Non-toxic” each time.
`CCNCC(=O)N(O)c1c(C)cccc1C`: the Activity entry in data set [2], in data set [3] and in data set [6] was “Non-toxic” in each case.
Turning to `[2H]C([2H])(C)N(CC)CC(=O)Nc1c(C)cccc1C`, the Drug excretion entry in data set [1] and in data set [4] was “metabolite_detected” in each case.
Regarding `[2H]C([2H])(NCC)C(=O)Nc1c(C)cccc1C`, the Drug excretion result in data set [1] and in data set [4] was “metabolite_detected” throughout.
On to `[2H]C([2H])(C)N(CC(=O)N(O)c1c(C)cccc1C)C([2H])([2H])C`, for which the Activity result in data set [6] is on record as “Non-toxic”.
`Cc1cccc(C)c1NO`: the Drug excretion entry in data set [1] and in data set [4] was “metabolite_detected” in each case. The Activity entry in data set [2], in data set [3] and in data set [6] was “Non-toxic” throughout.
As for `[2H]C([2H])([2H])CNCC(=O)N(O)c1c(C)cccc1C`, the Activity entry in data set [6] was “Non-toxic”.
Same read-out and setting: the entry for `Cc1cccc(C)c1N(O)C(=O)CCl` is “Non-toxic”.
On to `CCN(CC)CC(=O)Nc1c(C)cccc1C` [LIDOCAINE], for which the Drug excretion result in data set [1] and in data set [4] was “metabolite_detected” each time. The molecule further had a concentration at 30 h in data set [5] of 3100 ng/mL.

Values taken from ChEMBL document CHEMBL3272005 (J Med Chem, 1978).
